Experimental data from the M2OR odorant receptor database.

Experiments:
Conditions in all cases: stereoisomer not certain
OR10S1 (Homo sapiens) = molecular target: T1, OR10S1 (Homo sapiens) (UniProt Q8NGN2)
T1 sequence (whole entry): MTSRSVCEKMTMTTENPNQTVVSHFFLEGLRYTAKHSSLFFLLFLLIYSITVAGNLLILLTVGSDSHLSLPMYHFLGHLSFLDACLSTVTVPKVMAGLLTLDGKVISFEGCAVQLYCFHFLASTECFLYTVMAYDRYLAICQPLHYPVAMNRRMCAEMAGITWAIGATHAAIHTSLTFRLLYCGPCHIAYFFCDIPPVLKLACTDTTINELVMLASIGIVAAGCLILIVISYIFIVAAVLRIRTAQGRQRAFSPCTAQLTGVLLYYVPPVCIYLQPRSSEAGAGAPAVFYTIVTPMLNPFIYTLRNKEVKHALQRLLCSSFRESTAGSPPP
In short: (§1)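 Assay methods differ from source to source, frequently being transient luciferase assays in mammalian cell lines. For each receptor–molecule pair, the label responsive (active) applies when the original authors judged the measured signal statistically different from baseline, and non-responsive (inactive) applies otherwise.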

OR10Q1 (Homo sapiens) = OR10Q1 (Homo sapiens) (UniProt Q8NGQ4)
Chain of OR10Q1 (Homo sapiens) (Q8NGQ4 whole entry): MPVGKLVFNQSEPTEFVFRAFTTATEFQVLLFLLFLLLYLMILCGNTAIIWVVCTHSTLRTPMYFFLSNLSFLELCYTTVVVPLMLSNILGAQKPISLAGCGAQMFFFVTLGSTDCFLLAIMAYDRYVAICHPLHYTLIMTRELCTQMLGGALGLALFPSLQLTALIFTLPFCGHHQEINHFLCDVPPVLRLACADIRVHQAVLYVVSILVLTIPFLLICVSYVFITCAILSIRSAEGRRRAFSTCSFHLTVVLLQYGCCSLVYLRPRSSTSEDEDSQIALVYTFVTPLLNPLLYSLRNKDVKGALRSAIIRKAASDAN
In short: as §1

OR10R2 (Homo sapiens) = OR10R2 (Homo sapiens) (UniProt Q8NGX6)
Chain of OR10R2 (Homo sapiens) (Q8NGX6 whole entry): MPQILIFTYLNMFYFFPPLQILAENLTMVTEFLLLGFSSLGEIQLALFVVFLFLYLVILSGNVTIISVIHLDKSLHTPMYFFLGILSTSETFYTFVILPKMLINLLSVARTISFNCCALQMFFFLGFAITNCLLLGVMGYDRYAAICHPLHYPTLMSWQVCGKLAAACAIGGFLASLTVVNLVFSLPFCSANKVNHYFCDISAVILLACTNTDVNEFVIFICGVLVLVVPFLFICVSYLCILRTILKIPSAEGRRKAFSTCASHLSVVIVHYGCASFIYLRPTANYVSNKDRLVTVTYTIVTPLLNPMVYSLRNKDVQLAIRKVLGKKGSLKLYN
In short: as §1

OR10T2 (Homo sapiens) = OR10T2 (Homo sapiens) (UniProt Q8NGX3)
Chain of OR10T2 (Homo sapiens) (Q8NGX3 whole entry): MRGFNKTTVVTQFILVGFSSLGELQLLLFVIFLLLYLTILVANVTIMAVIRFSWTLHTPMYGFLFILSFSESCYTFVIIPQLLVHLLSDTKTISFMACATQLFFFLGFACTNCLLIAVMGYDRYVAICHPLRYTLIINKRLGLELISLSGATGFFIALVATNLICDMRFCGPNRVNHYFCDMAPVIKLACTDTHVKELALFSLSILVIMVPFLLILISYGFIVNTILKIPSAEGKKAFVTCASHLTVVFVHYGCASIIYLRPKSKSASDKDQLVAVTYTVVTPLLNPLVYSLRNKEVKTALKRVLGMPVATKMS
In short: as §1

OR10V1 (Homo sapiens) = OR10V1 (Homo sapiens) (UniProt Q8NGI7)
Chain of OR10V1 (Homo sapiens) (Q8NGI7 whole entry): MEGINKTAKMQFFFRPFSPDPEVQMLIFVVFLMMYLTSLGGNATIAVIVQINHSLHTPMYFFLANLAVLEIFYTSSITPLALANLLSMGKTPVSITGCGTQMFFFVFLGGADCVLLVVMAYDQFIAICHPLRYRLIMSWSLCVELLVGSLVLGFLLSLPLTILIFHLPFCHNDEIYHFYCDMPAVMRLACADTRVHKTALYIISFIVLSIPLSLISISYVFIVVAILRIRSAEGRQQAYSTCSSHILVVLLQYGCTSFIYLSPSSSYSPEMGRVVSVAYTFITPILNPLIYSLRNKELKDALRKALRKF
In short: as §1

OR10W1 (Homo sapiens) = OR10W1 (Homo sapiens) (UniProt Q8NGF6)
Chain of OR10W1 (Homo sapiens) (Q8NGF6 whole entry): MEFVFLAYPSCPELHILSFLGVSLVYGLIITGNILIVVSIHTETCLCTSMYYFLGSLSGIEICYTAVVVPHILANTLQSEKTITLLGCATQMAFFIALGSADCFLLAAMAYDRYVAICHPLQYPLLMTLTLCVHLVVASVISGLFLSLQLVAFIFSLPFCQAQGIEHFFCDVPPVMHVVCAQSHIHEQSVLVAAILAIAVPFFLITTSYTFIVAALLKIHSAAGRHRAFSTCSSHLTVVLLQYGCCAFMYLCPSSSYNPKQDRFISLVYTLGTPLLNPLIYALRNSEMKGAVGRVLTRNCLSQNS
In short: as §1

OR10X1 (Homo sapiens) = OR10X1 (Homo sapiens) (UniProt Q8NGY0)
Chain of OR10X1 (Homo sapiens) (Q8NGY0 whole entry): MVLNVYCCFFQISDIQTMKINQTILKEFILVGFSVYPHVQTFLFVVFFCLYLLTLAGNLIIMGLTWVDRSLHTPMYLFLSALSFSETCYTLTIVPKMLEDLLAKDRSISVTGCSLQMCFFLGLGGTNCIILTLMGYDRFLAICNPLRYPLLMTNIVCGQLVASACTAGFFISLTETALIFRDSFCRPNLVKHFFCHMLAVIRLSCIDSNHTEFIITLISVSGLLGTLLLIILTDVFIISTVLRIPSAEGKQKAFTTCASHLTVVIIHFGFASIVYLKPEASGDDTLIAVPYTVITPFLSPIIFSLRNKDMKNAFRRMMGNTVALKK
In short: as §1

OR10Z1 (Homo sapiens) = OR10Z1 (Homo sapiens) (UniProt Q8NGY1)
Chain of OR10Z1 (Homo sapiens) (Q8NGY1 whole entry): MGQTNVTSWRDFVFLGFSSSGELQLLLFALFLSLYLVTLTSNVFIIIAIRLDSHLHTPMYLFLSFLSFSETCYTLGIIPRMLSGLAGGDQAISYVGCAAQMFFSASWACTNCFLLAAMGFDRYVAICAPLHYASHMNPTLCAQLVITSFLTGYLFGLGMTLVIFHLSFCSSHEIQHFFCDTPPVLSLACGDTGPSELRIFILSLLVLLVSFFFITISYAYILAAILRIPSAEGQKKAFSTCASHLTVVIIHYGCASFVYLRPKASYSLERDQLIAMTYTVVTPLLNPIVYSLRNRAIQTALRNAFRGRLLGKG
In short: as §1

OR11A1 (Homo sapiens) = OR11A1 (Homo sapiens) (UniProt Q9GZK7)
Chain of OR11A1 (Homo sapiens) (Q9GZK7 whole entry): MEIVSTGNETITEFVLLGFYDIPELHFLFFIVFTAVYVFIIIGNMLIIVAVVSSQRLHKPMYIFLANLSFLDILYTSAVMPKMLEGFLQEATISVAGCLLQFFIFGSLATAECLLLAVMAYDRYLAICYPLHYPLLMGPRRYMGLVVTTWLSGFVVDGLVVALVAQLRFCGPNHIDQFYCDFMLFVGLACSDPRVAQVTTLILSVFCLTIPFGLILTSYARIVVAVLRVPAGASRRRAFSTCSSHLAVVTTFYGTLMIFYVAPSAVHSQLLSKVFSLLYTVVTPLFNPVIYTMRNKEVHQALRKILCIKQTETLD
In short: as §1

OR11G2 (Homo sapiens) = OR11G2 (Homo sapiens) (UniProt Q8NGC1)
Chain of OR11G2 (Homo sapiens) (Q8NGC1 whole entry): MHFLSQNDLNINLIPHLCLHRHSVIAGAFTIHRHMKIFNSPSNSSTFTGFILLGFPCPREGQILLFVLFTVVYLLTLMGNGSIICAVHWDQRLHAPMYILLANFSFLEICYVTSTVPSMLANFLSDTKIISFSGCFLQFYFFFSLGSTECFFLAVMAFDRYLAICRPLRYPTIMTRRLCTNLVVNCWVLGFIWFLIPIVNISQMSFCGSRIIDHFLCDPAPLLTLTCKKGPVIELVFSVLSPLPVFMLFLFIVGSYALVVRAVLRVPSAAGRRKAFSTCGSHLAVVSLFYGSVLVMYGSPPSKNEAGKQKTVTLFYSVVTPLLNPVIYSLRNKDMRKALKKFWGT
In short: as §1

Measured: odorant receptor agonist call

COc1ccc(C=O)cc1
inactive: OR10S1 (Homo sapiens)

Cc1c([N+](=O)[O-])c(C)c([N+](=O)[O-])c(C(C)(C)C)c1[N+](=O)[O-]
inactive: all assays above

C=CCOC(=O)Cc1ccccc1
inactive: all assays above

Cc1cccc(C)c1
inactive: OR10S1 (Homo sapiens)
